HSF1 activator: increases HSF-1 driven luciferase reporter signal; hit rate 1.7% among 300,000; NIH3T3-HGL HSF-1 luciferase reporter, MG132, 8 h; 100% = twice DMSO control signal; activation, % at 9 µM;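 active = mean replicate activation of at least 50% with a set share of replicates each reaching 50%; inconclusive = only one of those two conditions met; inactive = mean below 50% and too few replicates reaching it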;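 note: 0% = median of the neutral control wells and 100% = twice that signal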
CHT block: human CHT choline transport inhibition | Q9GZV3 | CHT-expressing cells, membrane potential dye, choline response; active compounds read low | B-score at 10 µM | hit rate 0.86% among 310,000 | AID 488975;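 active = B-score over 3 SD under the library average, and starting fluorescence ratio not unusually high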;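 note: choline stimulus applied at its EC90 after an EC20 pre-addition; B-score computed on integrated fluorescence ratio after choline addition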
Target sequence (Q9GZV3 whole entry, looked up): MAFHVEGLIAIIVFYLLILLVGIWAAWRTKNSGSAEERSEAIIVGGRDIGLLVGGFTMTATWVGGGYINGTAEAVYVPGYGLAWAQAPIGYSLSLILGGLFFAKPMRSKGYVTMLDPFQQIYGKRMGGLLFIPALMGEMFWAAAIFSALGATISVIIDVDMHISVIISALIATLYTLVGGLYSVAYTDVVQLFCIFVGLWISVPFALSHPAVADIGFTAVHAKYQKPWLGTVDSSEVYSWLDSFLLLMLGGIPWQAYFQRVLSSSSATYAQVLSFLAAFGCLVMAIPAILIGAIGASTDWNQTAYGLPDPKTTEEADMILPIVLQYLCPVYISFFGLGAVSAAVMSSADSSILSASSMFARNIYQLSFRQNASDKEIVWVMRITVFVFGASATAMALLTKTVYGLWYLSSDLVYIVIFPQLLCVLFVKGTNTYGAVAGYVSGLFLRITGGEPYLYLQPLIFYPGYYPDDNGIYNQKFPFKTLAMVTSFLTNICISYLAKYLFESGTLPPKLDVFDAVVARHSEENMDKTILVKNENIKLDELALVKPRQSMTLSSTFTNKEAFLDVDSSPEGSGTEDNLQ
CHT allo act: human CHT allosteric activation; Q9GZV3; CHT-expressing cells, membrane potential dye, choline EC20; active compounds read high; LV-AA mutant CHT in HEK293 cells; B-score at 10 µM; hit rate 0.49% among 310,000;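 active = initial fluorescence not abnormally high and integrated response B-score, plate-corrected, over 3 SD above library mean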
PHOSPHO1 block: blocks human PHOSPHO1 phosphatase activity; inhibition, % at 13.3 µM; AID 1565; hit rate 1.1% among 290,000; recombinant PHOSPHO1, absorbance phosphatase assay; Q8TCT1; in the data active = inhibition above about 60%
Lipid droplet: modulators of hepatic lipid droplet formation | inhibition, % at 6.5 µM | AML12 mouse hepatocytes, oleate lipid droplets, BODIPY imaging | hit rate 0.4% among 240,000;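 active = lipid droplet intensity inhibited by at least 50%, with more than 500 cells counted; inconclusive = wells with under 300 cells, treated as cytotoxic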
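Material: mouse AML12 hepatocyte cell line, fixed after treatment; Timing: compound with oleate, overnight; Technique: high-content imaging of BODIPY-stained droplets and DAPI nuclei; Probe or stimulus: oleate, 100 µM final; Dosing: compound at 6.5 µM only.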
HSF1 inh: HSF1 inhibition; AID 2098; hit rate 0.77% among 300,000; NIH3T3-HGL HSE-luciferase, MG132-induced, luminescence 8 h; active compounds read low; activity change, negative = inhibition, % at 7.5 µM (by protocol);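 active = more than half of replicate wells show activity change below -50%, luminescence cut by over half; inconclusive = some wells, but at most half, below -50%; inactive = no replicate well below -50%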;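 note: luciferase reports HSF-1 transcriptional activity via heat shock element; 0% = median of DMSO wells and -100% = zero luminescence signal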
CHT activ conf: human CHT activation, confirmatory screen | shares compounds with CHT allo act | CHT-expressing cells, membrane potential dye fluorescence (FDSS); % of choline EC20–EC90 response window; HEK293 expressing CHT LV-AA mutant; choline added at its EC20 | activation, % at 10 µM | hit rate 91% among 2,500 | AID 504833;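 active = primary screen active, with duplicate mean activation above negative control mean plus 3 SD, cut at about 11% in these data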
HEK293 MP dye: activity in parental HEK293 cells lacking CHT. shares compounds with CHT allo act. membrane potential dye fluorescence (FDSS); measured after EC20 choline addition. ratio readout change at 10 µM, hits read low. hit rate 62% among 2,500. AID 623908;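 active = duplicate-averaged ratio beyond 3 SD from buffer wells, up or down, though filed actives are nearly all decreases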
Starred values were filed as active, the others as inactive. Hits are enriched below; roughly 4.9% of the tested compounds scored in any of these assays.

For CC(C)C(NC(=O)c1ccc2c(c1)OCCO2)c1nc2ccccc2[nH]1 (configuration not stated) the results were HSF1 activator 14, CHT block inactive, CHT allo act inactive, PHOSPHO1 block 24, Lipid droplet -1 and HSF1 inh -2.
`CCN(CC)C(=O)CSc1nc2c(sc(=S)n2-c2ccccc2)c(=O)[nH]1` gave HSF1 activator 2, CHT block inactive, CHT allo act inactive, PHOSPHO1 block -2, Lipid droplet 1 and HSF1 inh -3.
For CC(/C=C1\SC(=S)N(NC(=O)c2ccc(C)cc2)C1=O)=C\c1ccccc1 the results were HSF1 activator -24, CHT block inactive, CHT allo act inactive, PHOSPHO1 block -84 and HSF1 inh -12.
For CCCCC(=O)Nc1ccccc1N1CCN(c2ccccc2)CC1 the results were HSF1 activator 9, CHT block inactive, CHT allo act inactive, PHOSPHO1 block -15, Lipid droplet -3, HSF1 inh 3, CHT activ conf 22* and HEK293 MP dye inactive.
For c1cc(-c2sc(-c3ccncc3)c(-c3ccncc3)c2-c2ccncc2)ccn1 the results were CHT block inactive, CHT allo act inactive, PHOSPHO1 block 50, Lipid droplet 0, HSF1 inh -11, CHT activ conf 59* and HEK293 MP dye -47*.
Cc1sc2ncn3c(C)nnc3c2c1C was read as HSF1 activator 0, CHT block inactive, CHT allo act 7*, PHOSPHO1 block -16, HSF1 inh -4, CHT activ conf 59* and HEK293 MP dye -58*.
`CCOC(=O)N1CCN(C(=O)C(C)N(c2ccccc2)S(C)(=O)=O)CC1` (configuration not stated) gave HSF1 activator 3, CHT block inactive, CHT allo act inactive, PHOSPHO1 block -13, Lipid droplet 11 and HSF1 inh 10.
`CCCCN(C)C(=O)CCC(=O)Nc1ccc2nc(N3CCOCC3)cc(C)c2c1` gave HSF1 activator 6, CHT block inactive, CHT allo act 7.7*, PHOSPHO1 block 23, HSF1 inh 4, CHT activ conf 48* and HEK293 MP dye -34*.
Screening Cc1oc2cc(O)ccc2c(=O)c1Oc1ccc2ccccc2c1 returned HSF1 activator -2, CHT block inactive, CHT allo act inactive, PHOSPHO1 block 37 and HSF1 inh 2.
Screening CC1CCN(CCCNC(=O)c2ccc(CSCc3cccc(Cl)c3)o2)CC1 returned HSF1 activator 13, CHT block inactive, CHT allo act 8.3*, PHOSPHO1 block -14, Lipid droplet 9, HSF1 inh 1, CHT activ conf 49* and HEK293 MP dye -35*.
Cc1ccc2cc(C)c(NCCO)nc2c1 was read as HSF1 activator 5, CHT block inactive, CHT allo act 8.1*, PHOSPHO1 block 6, Lipid droplet 13, HSF1 inh -3, CHT activ conf 31* and HEK293 MP dye -52*.
`Cc1cc(N2CCN(C3CCCC3)CC2)n2c(nc3ccccc32)c1C#N` gave HSF1 activator 5, CHT block inactive, CHT allo act 7.1*, PHOSPHO1 block -14, Lipid droplet -1, HSF1 inh -3, CHT activ conf 3 and HEK293 MP dye inactive.
Screening COc1ccc(CCNC(=O)C2CC(c3ccc([N+](=O)[O-])cc3)=NO2)cc1 (configuration not stated) returned HSF1 activator 8, CHT block inactive, CHT allo act inactive, PHOSPHO1 block 14 and HSF1 inh 5.
For Cc1ccc(C(=O)N/C(=C\c2cn(C)c3ccccc23)C(=O)NCCCN2CCOCC2)cc1 the results were HSF1 activator -1, CHT block inactive, CHT allo act inactive, PHOSPHO1 block -30, Lipid droplet -13 and HSF1 inh 0.
CC(C)CCNC(=S)Nc1ccc(Br)cc1 was read as HSF1 activator 25, CHT block inactive, CHT allo act inactive, PHOSPHO1 block 10, Lipid droplet 8 and HSF1 inh 20.
O=C(NCc1ccncc1)C1CCN(S(=O)(=O)c2ccc(F)cc2)CC1 was read as HSF1 activator 26, CHT block inactive, CHT allo act inactive, PHOSPHO1 block 36, Lipid droplet -13 and HSF1 inh -1.
Screening Cc1c2c(n3c(nc4ccccc43)c1C#N)N(CCCN(C)C)CC2 returned HSF1 activator -1, CHT block inactive, CHT allo act 7*, PHOSPHO1 block 28, Lipid droplet 33, HSF1 inh -11, CHT activ conf 44* and HEK293 MP dye -66*.
Screening CCCNCC(O)Cn1c2ccccc2n2c(=O)cc(C)c(C#N)c12 (configuration not stated) returned HSF1 activator 16, CHT block inactive, CHT allo act inactive, PHOSPHO1 block 7, Lipid droplet -8, HSF1 inh -1, CHT activ conf 46* and HEK293 MP dye -41*.
For c1ccc(-c2cccc(-c3ccccn3)n2)nc1 the results were HSF1 activator -30, CHT block inactive, CHT allo act inactive, PHOSPHO1 block 0, HSF1 inh -8, CHT activ conf 14* and HEK293 MP dye -47*.
For Cc1ccc(O)c(C2=Nc3ccccc3N=C(c3cccc([N+](=O)[O-])c3)C2)c1 the results were HSF1 activator 32, CHT block inactive, CHT allo act inactive, PHOSPHO1 block -23, Lipid droplet 17 and HSF1 inh 26.
For O=C(Nc1ccccc1C(=O)NCCCN1CCOCC1)c1cccc([N+](=O)[O-])c1 the results were HSF1 activator -2, CHT block inactive, CHT allo act 6.3*, PHOSPHO1 block 38, Lipid droplet -1, HSF1 inh -2, CHT activ conf 50* and HEK293 MP dye -59*.
CC(NCc1cc(Br)ccc1OCC(N)=O)C12CC3CC(CC(C3)C1)C2 (configuration not stated) was read as HSF1 activator -16, CHT block inactive, CHT allo act 11*, PHOSPHO1 block 8, Lipid droplet -3, HSF1 inh -10, CHT activ conf 23* and HEK293 MP dye inactive.
CCOc1cc(/C=N/Nc2nn3cnnc3c3ccccc23)ccc1O was read as HSF1 activator 28, CHT block inactive, CHT allo act inactive, PHOSPHO1 block 24, Lipid droplet 2 and HSF1 inh 1.

From PubChem
